Data taken from ChEMBL document CHEMBL1275284, “Therapeutic potential of sulindac hydroxamic acid against human pancreatic and colonic cancer cells” (Eur J Med Chem, 2010).
Activity calls are given as the source filed them. The rule behind the calls is not given here.

Assays:
[1] = system: MIA PaCa-2; assay: Cytotoxicity against human MIAPaCa2 cells after 72 hrs by WST-1 assay; type: functional, cell-based; conditions: MIA PaCa-2, 72 h
[2] = Cytotoxicity against human COLO320 cells after 72 hrs by WST-1 assay; type: functional, cell-based; conditions: COLO 320, 72 h
[3] = system: MIA PaCa-2; assay: Induction of apoptosis in human MIAPaCa2 cells assessed as DNA internucleosomal fragmentation at 200 uM after 48 hrs relative to control; type: functional, cell-based
How it was run: (§1)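 MIA PaCa-2 or COLO320 cells (DMEM, 10% FBS, 2.5% horse serum, 37 °C, 5% CO2) treated 48 h at 200 µM. Oligonucleosomal fragments in the cytoplasmic fraction measured, along with necrotic death, expressed relative to untreated control. Mean ± SEM, n = 3.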

[4] = system: COLO 320; assay: Induction of apoptosis in human COLO320 cells assessed as DNA internucleosomal fragmentation at 200 uM after 48 hrs relative to control; type: functional, cell-based; how it was run: as §1
[5] = system: MIA PaCa-2; assay: Induction of apoptosis in human MIAPaCa2 cells assessed as increase in caspase 3/7 activation at 200 uM after 24 hrs by spectrofluorimetry relative to control; type: functional
How it was run: (§2)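 Caspase 3/7 activity assayed after 24 h exposure of cells to 200 µM compound. Fluorescent signal of treated cells expressed as a ratio to that of vehicle-only untreated cells. Mean ± SEM, n = 3.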

[6] = system: COLO 320; assay: Induction of apoptosis in human COLO320 cells assessed as increase in caspase 3/7 activation at 200 uM after 24 hrs by spectrofluorimetry relative to control; type: functional; how it was run: as §2
[7] = system: MIA PaCa-2; assay: Induction of apoptosis in human MIAPaCa2 cells assessed as change in Bax to Bcl2 mRNA expression ratio at 200 uM after 24 hrs by RT-PCR assay relative to control; type: functional, cell-based
How it was run: (§3)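 Cells exposed 24 h to 200 µM compound. bax and bcl-2 mRNA measured by semi-quantitative RT-PCR, normalized to GAPDH mRNA, and the bax:bcl-2 ratio compared with control. Mean ± SEM, n = 3.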

[8] = system: COLO 320; assay: Induction of apoptosis in human COLO320 cells assessed as increase in Bax to Bcl2 mRNA expression ratio at 200 uM after 24 hrs by RT-PCR assay relative to control; type: functional; how it was run: as §3
[9] = system: HUVEC; assay: Cytotoxicity against HUVEC at 0.1 uM after 96 hrs by trypan blue exclusion test; type: cell-based; conditions: human
[10] = system: HUVEC; assay: Antiangiogenic activity in HUVEC assessed as inhibition of bFGF-induced cell proliferation at 0.1 uM after 96 hrs by haemocytometry; type: functional, cell-based; conditions: Homo sapiens
[11] = system: HUVEC; assay: Antiangiogenic activity in HUVEC assessed as inhibition of VEGF-induced cell proliferation at 0.1 uM after 96 hrs by haemocytometry; type: functional, cell-based; conditions: Homo sapiens

CSc1ccc(C=C2C(C)=C(CC(=O)NO)c3cc(F)ccc32)cc1
IC50 [1]: 32 µM | IC50 [2]: 6 µM | Activity [3]: inactive | Activity [4]: inactive | fold change (FC) [5]: 5 | fold change (FC) [6]: 5 | Activity [7]: inactive | Activity [8]: 130% | Activity [9]: Non-toxic | Activity [10]: Active | Activity [11]: Active

CC1=C(CC(=O)NO)c2cc(F)ccc2C1=Cc1ccc([S+](C)[O-])cc1 (stereo not drawn)
IC50 [1]: 64.1 µM | IC50 [2]: 62.5 µM | Activity [3]: inactive | Activity [4]: inactive | fold change (FC) [5]: 5 | fold change (FC) [6]: 5 | Activity [9]: Non-toxic | Activity [10]: Active | Activity [11]: Active

CSc1ccc(/C=C2/C(C)=C(CC(=O)O)c3cc(F)ccc32)cc1 [SULINDAC SULFIDE]
IC50 [1]: 146 µM | IC50 [2]: 38.7 µM | Activity [3]: inactive | Activity [4]: inactive | Activity [7]: inactive | Activity [10]: Active | Activity [11]: Active

CC1(C)OC(=O)C(c2cccc(F)c2)=C1c1ccc(S(C)(=O)=O)cc1
IC50 [1]: > 200 µM | IC50 [2]: > 200 µM

CC1=C(CC(=O)O)c2cc(F)ccc2/C1=C\c1ccc(S(C)(=O)=O)cc1 [EXISULIND]
IC50 [1]: > 200 µM | IC50 [2]: > 200 µM | Activity [3]: inactive | Activity [4]: inactive | Activity [10]: Active | Activity [11]: Active

CC1=C(CC(=O)NO)c2cc(F)ccc2C1=Cc1ccc(S(C)(=O)=O)cc1
IC50 [1]: 44.4 µM | IC50 [2]: 26.2 µM | Activity [3]: inactive | Activity [4]: inactive | fold change (FC) [5]: 5 | fold change (FC) [6]: 5 | Activity [9]: Non-toxic | Activity [10]: Active | Activity [11]: Active

CC1=C(CC(=O)O)c2cc(F)ccc2/C1=C\c1ccc([S+](C)[O-])cc1 (stereo not drawn) [SULINDAC]
IC50 [1]: > 200 µM | IC50 [2]: > 200 µM | Activity [3]: inactive | Activity [4]: inactive
